4 compounds from ChEMBL document CHEMBL3826890, “Synthesis and properties of peptide nucleic acid labeled at the N-terminus with HiLyte Fluor 488 fluorescent dye” (Bioorg Med Chem, 2016) can be followed below.

Data set [1] can be described thus: Binding affinity to dsRNA (unknown origin) after 350 to 600 secs by isothermal titration calorimetry assay. A general note: In ITC the heat of successive injections is recorded.
Data set [2] can be described thus: Drug uptake in cytoplasm of human Caco2 cells at 1 uM after 24 hrs using HF488-labeled compound by lysotracker deep red/DAPI based fluorescence assay. In kind it is ADME, cell-based. The conditions noted are these: caco-2, 24 h. The method in brief:
(§1)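 Cells treated with 1 µM HF488-labeled PNA in Opti-MEM at 37 °C, 10% CO2, for 24 h. Acidic organelles then stained with LysoTracker Deep Red and nuclei with DAPI. Intracellular localization assessed by fluorescence microscopy.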

Data set [3] is described as follows: Drug uptake in cytoplasm of HEK293 cells at 1 uM after 24 hrs using HF488-labeled compound by lysotracker deep red/DAPI based fluorescence assay. The conditions noted are these: human, hek293, 24 h. In kind it is ADME, cell-based. The method in brief:
as §1

Data set [4] is described as follows: Drug uptake in cytoplasm of human U87MG cells at 1 uM after 24 hrs using HF488-labeled compound by lysotracker deep red/DAPI based fluorescence assay. It counts as ADME, cell-based. The note with it: u-87mg atcc. The gist of the method: as §1
A short description of data set [5]: Drug uptake in cytoplasm of human MDA-MB-231 cells at 1 uM after 24 hrs using HF488-labeled compound by lysotracker deep red/DAPI based fluorescence assay. In kind it is ADME, cell-based. The note with it: mda-mb-231, 24 h. The gist of the method:
as §1

Data set [6] relates to HEK293. In words: Fluorescence intensity in buffer at 1 uM at pH <7 at 25 degC after 12 hrs using FAM-labeled compound by fluorescence spectroscopy.
The test system of data set [7] is HEK293. Put plainly: Fluorescence intensity in buffer at 1 uM at pH 5 to 8 at 25 degC after 12 hrs using 5'-HF488-labeled compound by fluorescence spectroscopy. The conditions noted are these: pH 5, 12 h.
In data set [8] the test system is HEK293. Put plainly: Fluorescence intensity in buffer at 1 uM at pH 5 to 8 at 25 degC after 12 hrs using 6'-HF488-labeled compound by fluorescence spectroscopy. The note with it: pH 5, 12 h.
In data set [9] the test system is HEK293. Put plainly: Drug degradation in HEK293 cells assessed as photobleaching rate at 1 uM after 4 scans using FAM-labeled compound by DAPI staining-based laser scanning microscopic method. In kind it is ADME, cell-based. The note with it: human, hek293, 1 µM. The gist of the method: (§2)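 Live HEK293 cells incubated 12 h at 37 °C with 1 µM labeled PNA in Opti-MEM, then nuclei stained with DAPI. Laser scanning confocal images (63× objective) taken at 32-s intervals over 30 min, scan average 8. Photostability given as MFI of each scan divided by MFI of the first scan, as a percentage. Mean of three experiments.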

Data set [10] has as its system HEK293. In words: Drug degradation in HEK293 cells assessed as photobleaching rate at 1 uM after 12 scans using FAM-labeled compound by DAPI staining-based laser scanning microscopic method. In kind it is ADME, cell-based. The conditions noted are these: human, hek293, 1 µM. The method in brief: as §2
Data set [11] has as its system HEK293. In words: Drug uptake in HEK293 cells at 1 uM after 12 hrs using FAM-labeled compound by flow cytometric method. In kind it is ADME, cell-based. The note with it: human, hek293, 12 h. The gist of the method:
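HEK293 cells incubated 12 h at 37 °C with 1 µM labeled PNA in Opti-MEM. Cells harvested, resuspended in DPBS and analysed by flow cytometry.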
(In flow cytometry, cells or beads pass a laser one at a time.)

Regarding `Cc1cn(CC(=O)N(CCNC(=O)CN(CCNC(=O)CN(CCNC(=O)CN(CCNC(=O)[C@@H](N)CCCCN)C(=O)Cc2ccc(N)nc2)C(=O)Cn2cc(C)c(=O)[nH]c2=O)C(=O)Cc2ccc(N)nc2)CC(=O)NCCN(CC(=O)NCCN(CC(=O)NCCN(CC(=O)NCCN(CC(=O)NCCN(CC(=O)N[C@H](CCCCN)C(=O)N[C@@H](CCCCN)C(=O)N[C@H](CCCCN)C(N)=O)C(=O)Cc2ccc(N)nc2)C(=O)Cc2ccc(N)nc2)C(=O)Cn2cc(C)c(=O)[nH]c2=O)C(=O)Cn2cc(C)c(=O)[nH]c2=O)C(=O)Cc2ccc(N)nc2)c(=O)[nH]c1=O`, in data set [1], binding was characterised by a dissociation constant (Kd) of 7.35 nM.

With `Cc1cn(CC(=O)N(CCNC(=O)CN(CCNC(=O)CN(CCNC(=O)CN(CCNC(=O)[C@@H](N)CCCCN)C(=O)Cc2ccc(N)nc2)C(=O)Cn2cc(C)c(=O)[nH]c2=O)C(=O)Cc2ccc(N)nc2)CC(=O)NCCN(CC(=O)NCCN(CC(=O)NCCN(CC(=O)NCCN(CC(=O)NCCN(CC(=O)N[C@@H](CCCCN)C(=O)N[C@@H](CCCCN)C(=O)N[C@@H](CCCCN)C(N)=O)C(=O)Cc2ccc(N)nc2)C(=O)Cc2ccc(N)nc2)C(=O)Cn2cc(C)c(=O)[nH]c2=O)C(=O)Cn2cc(C)c(=O)[nH]c2=O)C(=O)Cc2ccc(N)nc2)c(=O)[nH]c1=O`, the Drug uptake result in [2], in data set [3], in data set [4] and in data set [5] was “Active” throughout.

As for `Cc1cn(CC(=O)N(CCNC(=O)CN(CCNC(=O)CN(CCNC(=O)CN(CCNC(=O)[C@H](CCCCN)NC(=O)COCCOCCNC(=O)COCCOCCN)C(=O)Cn2ccc(N)nc2=O)C(=O)Cn2cc(C)c(=O)[nH]c2=O)C(=O)Cn2ccc(N)nc2=O)CC(=O)NCCN(CC(=O)NCCN(CC(=O)NCCN(CC(=O)NCCN(CC(=O)NCCN(CC(=O)N[C@@H](CCCCN)C(=O)N[C@@H](CCCCN)C(=O)N[C@@H](CCCCN)C(N)=O)C(=O)Cn2ccc(N)nc2=O)C(=O)Cn2ccc(N)nc2=O)C(=O)Cn2cc(C)c(=O)[nH]c2=O)C(=O)Cn2cc(C)c(=O)[nH]c2=O)C(=O)Cn2ccc(N)nc2=O)c(=O)[nH]c1=O`, the figures for the Fluorescence intensity entry in data set [6], in data set [7] and in data set [8] were “Not Active”, “Active” and “Active”, respectively.

For the compound `Cc1cn(CC(=O)N(CCNC(=O)CN(CCNC(=O)CN(CCNC(=O)CN(CCNC(=O)[C@H](CCCCN)NC(=O)COCCOCCNC(=O)COCCOCCNC(=O)[C@@H](N)CCCCN)C(=O)Cc2ccc(N)nc2)C(=O)Cn2cc(C)c(=O)[nH]c2=O)C(=O)Cc2ccc(N)nc2)CC(=O)NCCN(CC(=O)NCCN(CC(=O)NCCN(CC(=O)NCCN(CC(=O)NCCN(CC(=O)N[C@@H](CCCCN)C(=O)N[C@@H](CCCCN)C(=O)N[C@@H](CCCCN)C(N)=O)C(=O)Cc2ccc(N)nc2)C(=O)Cc2ccc(N)nc2)C(=O)Cn2cc(C)c(=O)[nH]c2=O)C(=O)Cn2cc(C)c(=O)[nH]c2=O)C(=O)Cc2ccc(N)nc2)c(=O)[nH]c1=O`, the Drug degradation in data set [9] is reported as 20%; in data set [10] it was 50%. The Drug uptake entry in data set [11] was “Active”.
